Key:
[1] = Partition coefficient (logD7.4); conditions: octanol/water
Renin [2] = target: T1, Renin (Homo sapiens, UniProt P00797); assay: Inhibitory activity against monkey plasma renin.; assay type: cell-free, Cercopithecidae; conditions: target entry is the homologue from another species
T1 sequence (P00797 whole entry): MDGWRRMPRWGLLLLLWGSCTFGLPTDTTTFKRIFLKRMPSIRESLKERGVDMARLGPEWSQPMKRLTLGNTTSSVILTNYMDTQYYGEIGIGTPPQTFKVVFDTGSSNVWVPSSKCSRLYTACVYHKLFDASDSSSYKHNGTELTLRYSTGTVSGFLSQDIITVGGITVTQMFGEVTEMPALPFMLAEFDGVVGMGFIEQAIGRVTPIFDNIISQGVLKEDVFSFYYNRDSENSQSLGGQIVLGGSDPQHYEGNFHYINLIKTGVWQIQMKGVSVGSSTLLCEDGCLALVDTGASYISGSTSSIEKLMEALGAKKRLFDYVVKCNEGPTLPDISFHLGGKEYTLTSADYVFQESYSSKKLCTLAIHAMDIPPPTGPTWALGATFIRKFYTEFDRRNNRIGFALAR
Summary of the method: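 Plasma from salt-depleted, furosemide-treated monkeys (native renin and angiotensinogen) incubated with maleate buffer (pH 6.0), PMSF and inhibitor in DMSO for 60 min at 37 °C. Plasma renin activity was 3–8 ng AI/mL per h. Percent inhibition was taken vs DMSO vehicle tubes, and IC50 from six concentrations by nonlinear regression.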

Renin [3] = target: T1, Renin; assay: Inhibitory activity against human plasma renin; assay type: cell-free
Cathepsin D = target: T2, Cathepsin D (Bos taurus, UniProt P80209); assay: Inhibitory activity against bovine cathepsin D was determined
T2 sequence (P80209 whole entry): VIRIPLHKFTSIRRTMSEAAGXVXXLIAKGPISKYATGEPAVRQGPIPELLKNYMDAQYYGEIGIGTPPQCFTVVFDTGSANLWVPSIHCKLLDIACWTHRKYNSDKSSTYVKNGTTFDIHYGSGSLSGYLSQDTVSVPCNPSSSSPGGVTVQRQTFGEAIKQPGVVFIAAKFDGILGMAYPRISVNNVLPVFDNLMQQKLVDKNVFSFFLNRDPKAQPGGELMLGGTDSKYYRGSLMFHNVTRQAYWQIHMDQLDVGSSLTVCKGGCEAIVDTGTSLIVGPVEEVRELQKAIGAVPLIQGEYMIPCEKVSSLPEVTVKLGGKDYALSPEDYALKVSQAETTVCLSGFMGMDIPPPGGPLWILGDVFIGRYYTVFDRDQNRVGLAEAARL
Summary of the method: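 Bovine cathepsin D activity assayed in duplicate as hydrolysis of bovine hemoglobin (2× crystallized) at pH 3.2, 37 °C. Net absorbance at 280 nm read in acid-precipitated supernatants of inhibited vs uninhibited controls. IC50 from six inhibitor concentrations by nonlinear regression.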

| SMILES | logD ([1]; pH 7.4, logD) | IC50 (Renin [2]) | IC50 (Renin [3]) | logD ([1]; pH 7.4) | IC50 (Cathepsin D) |
| --- | --- | --- | --- | --- | --- |
| CNC(=S)NCC#CCC(NC(=O)C(Cc1cccc2ccccc12)Cc1cccc2ccccc12)C(=O)NC(CC1CCCCC1)[C@@H](O)CC(=O)N1CCOC(CCN)C1 (stereo partly specified) | 5.46 | 48 nM |  |  |  |
| CCC(C)CNC(=O)C[C@H](O)C(CC(C)C)NC(=O)C(CCCCNC(=NC#N)SC)NC(=O)C(Cc1cccc2ccccc12)Cc1cccc2ccccc12 (stereo partly specified) | 5.51 | 41 nM | 19 nM |  |  |
| CC(C)CC(NC(=O)C(CCCC/N=C(/N)N[N+](=O)[O-])NC(=O)C(CC(=O)N1CCOCC1)Cc1cccc2ccccc12)[C@@H](O)CC(=O)N1CCOC(CCN)C1 (stereo partly specified) |  | 395 nM |  | 1.95 |  |
| CC(C)CC(NC(=O)C(CCCCNC(=O)OCc1ccccc1)NC(=O)C(Cc1ccccc1)NS(=O)(=O)N1CCOCC1)C(=O)C(F)(F)C(=O)N1CCOC(CCN)C1 (stereo unspecified) | 2.32 | 3.3 nM |  |  |  |
| CCC(C)CNC(=O)C[C@H](O)C(CC(C)C)NC(=O)C(C/C=C\CNC(C)=O)NC(=O)C(Cc1cccc2ccccc12)Cc1cccc2ccccc12 (stereo partly specified) | 5.56 | 100 nM |  |  |  |
| CNC(=S)NCCCCC(NC(=O)C(Cc1cccc2ccccc12)Cc1cccc2ccccc12)C(=O)NC(CC(C)C)[C@@H](O)CC(=O)N(C)OC (stereo partly specified) | 4.83 | 10600 nM |  |  |  |
| CCC(C)CNC(=O)C[C@H](O)C(CC(C)C)NC(=O)C(CCNC(=S)NC)NC(=O)C(Cc1cccc2ccccc12)Cc1cccc2ccccc12 (stereo partly specified) | 5.7 | 2490 nM | 9350 nM |  |  |
| CCC(C)CNC(=O)C[C@H](O)C(CC(C)C)NC(=O)C(Cc1cnc[nH]1)NC(=O)C(Cc1cccc2ccccc12)Cc1cccc2ccccc12 (stereo partly specified) |  | 85 nM | 61 nM |  |  |
| C/N=C(\S)NCCCCC(NC(=O)C(Cc1ccccc1)NS(=O)(=O)N1CCOCC1)C(=O)NC(CC1CCCCC1)[C@H](O)C(F)(F)C(=O)N1CCOC(CCN)C1 (stereo partly specified) | 2.93 | 2.3 nM |  |  |  |
| CCC(C)CNC(=O)C[C@H](O)C(CC(C)C)NC(=O)C(CCCCCNC(=S)NC)NC(=O)C(Cc1cccc2ccccc12)Cc1cccc2ccccc12 (stereo partly specified) | 5.41 | 39 nM | 40 nM |  |  |
| CCC(C)CNC(=O)C[C@H](O)C(CC1CCCCC1)NC(=O)C(CCCC/N=C(/S)NC)NC(=O)C(Cc1cccc2ccccc12)Cc1cccc2ccccc12 (stereo partly specified) | 6.63 | 47 nM |  |  | 3200 nM |
| CCC(C)CNC(=O)C[C@H](O)C(CC(C)C)NC(=O)C(C/C=C/C/N=C(/S)NC)NC(=O)C(Cc1cccc2ccccc12)Cc1cccc2ccccc12 (stereo partly specified) | 5.23 | 26 nM | 41 nM |  |  |
| CCC(C)CNC(=O)C[C@H](O)C(CC(C)C)NC(=O)C(CCCCCCN=C(S)NC)NC(=O)C(Cc1cccc2ccccc12)Cc1cccc2ccccc12 (stereo partly specified) | 5.64 | 44 nM | 48 nM |  |  |
| CCC(C)CNC(=O)C[C@H](O)C(CC(C)C)NC(=O)C(CCCCC/N=C(\N)N[N+](=O)[O-])NC(=O)C(Cc1cccc2ccccc12)Cc1cccc2ccccc12 (stereo partly specified) |  | 20 nM | 26 nM | 5.1 | 1470 nM |
| N=C(NCC#CCC(NC(=O)C(Cc1cccc2ccccc12)Cc1cccc2ccccc12)C(=O)NC(CC1CCCCC1)[C@@H](O)CC(=O)N1CCOC(CCN)C1)N[N+](=O)[O-] (stereo partly specified) |  | 12 nM |  | 4.73 |  |
| NCCC1CN(C(=O)C[C@H](O)C(CC2CCCCC2)NC(=O)C(Cc2c[nH]cn2)NC(=O)C(Cc2ccccc2)NS(=O)(=O)N2CCOCC2)CCO1 (stereo partly specified) | 2.25 | 5 nM | 5.4 nM |  |  |
| CC(C)(C)OC(=O)NCC#CCC(NC(=O)C(Cc1ccccc1)NS(=O)(=O)N1CCOCC1)C(=O)NC(CC1CCCCC1)[C@@H](O)CC(=O)N1CCOC(CCN)C1 (stereo in doubt; 61a) |  | 11 nM |  | 3.96 |  |
| CC(C)CC(NC(=O)C[C@H](O)C(CC(C)C)NC(=O)C(CCCCNC(=N)N[N+](=O)[O-])NC(=O)C(Cc1cccc2ccccc12)Cc1cccc2ccccc12)C(=O)NCc1ccccc1 (stereo partly specified) |  | 49 nM | 15 nM | 5.51 |  |
| CCC(C)CNC(=O)C[C@H](O)C(CC(C)C)NC(=O)C(CCCCNC(=O)NC)NC(=O)C(Cc1cccc2ccccc12)Cc1cccc2ccccc12 (stereo partly specified) | 5.63 | 44 nM | 29 nM |  |  |
| CS/C(=N\CCCCC(NC(=O)C(Cc1cccc2ccccc12)Cc1cccc2ccccc12)C(=O)NC(CC(C)C)[C@@H](O)CC(=O)N1CCOC(CCN)C1)NC#N (stereo partly specified) | 4.67 | 90 nM |  |  |  |

From ChEMBL document CHEMBL1125654, “New inhibitors of human renin that contain novel replacements at the P2 site” (J Med Chem, 1991)
